Assay results of several laboratories.
Lines come from different studies, so protocols differ.

Structure (SMILES) | organism | assay | test system | setting | measurement | result
Cc1ccc(C(=O)Nc2ccc(S(=O)(=O)O)c3cc(S(=O)(=O)O)cc(S(=O)(=O)O)c23)cc1NC(=O)c1cccc(NC(=O)Nc2cccc(C(=O)Nc3cc(C(=O)Nc4ccc(S(=O)(=O)O)c5cc(S(=O)(=O)O)cc(S(=O)(=O)O)c45)ccc3C)c2)c1 | Trypanosoma brucei | parasite growth | RHODESIENSE | – | EC50 | 0.05 µM
CC(C)(C)OC(=O)N[C@@H]1CCN(c2cc(C(=O)NCC(=O)O)ccc2NC(=O)c2cc(Br)c(Br)[nH]2)C1 | Enterococcus faecium | microbial growth, broth dilution | ATCC35667 | – | MIC | > 32 µg/mL
Cc1ccc(Cn2cc(C(=O)N/N=C/c3ccc([N+](=O)[O-])o3)c(=O)c3cc(Cl)c(Cl)cc32)cc1 | Trypanosoma brucei | parasite growth, resazurin | – | 72 h | EC50 | 1.02 µM
Cl.O=C(O)CNC(=O)c1ccc(NC(=O)c2cc(Br)c(Br)[nH]2)c(N2CCNCC2)c1 | Enterococcus faecium | microbial growth, broth dilution | ATCC35667 | – | MIC | > 32 µg/mL
Cc1ccc(Cn2cc(C(=O)N/N=C/c3ccc([N+](=O)[O-])o3)c(=O)c3cc([N+](=O)[O-])ccc32)cc1 | Trypanosoma brucei | parasite growth, resazurin | – | 72 h | EC50 | > 4 µM
COc1cc(NC(=O)c2ccc(C(F)(F)F)cc2C(F)(F)F)ccc1S(N)(=O)=O | Trypanosoma brucei | parasite growth, MTS | – | – | IC50 | > 100 µM
Cc1cc(C)c(C#N)c(SCc2ccccc2)n1 | Trypanosoma brucei | parasite growth, resazurin | RHODESIENSE | – | EC50 | > 64 µM
Cc1[nH]c(C(=O)Nc2ccc(C(=O)NCC(=O)O)cc2N2CC[C@H](NC(=O)OC(C)(C)C)C2)c(Cl)c1Cl | Enterococcus faecium | microbial growth, broth dilution | ATCC35667 | – | MIC | > 32 µg/mL
Cc1cc(C)c(C#N)c(SCC(=O)c2ccc(Cl)cc2)n1 | Trypanosoma brucei | parasite growth, resazurin | RHODESIENSE | – | EC50 | 30.2 µM
N=C(N)c1ccc(OCCCCCOc2ccc(C(=N)N)cc2)cc1 | Trypanosoma brucei | parasite growth, SYBR Green | – | – | EC50 | 0.016 µM
COc1ccc(C(=O)CSc2[nH]c(=O)cc(C(F)(F)F)c2C#N)cc1 | Trypanosoma brucei | parasite growth, resazurin | – | – | EC50 | 30.8 µM
Cc1ccc(Cn2cc(C(=O)NN)c(=O)c3cc(Oc4ccccc4)ccc32)cc1 | Trypanosoma brucei | parasite growth, resazurin | – | 72 h | EC50 | 0.46 µM
Cc1cc(C)c(C(N)=O)c(SCC(=O)c2ccc(Cl)cc2Cl)n1 | Trypanosoma brucei | parasite growth, resazurin | – | – | EC50 | > 64 µM
COc1ccc2c(c1)c(=O)c(C(=O)NN)cn2Cc1ccccc1 | Trypanosoma brucei | parasite growth, resazurin | – | 72 h | EC50 | > 4 µM
Cc1cc(C)c(C#N)c(SCC(=O)c2ccc(F)cc2)n1 | Trypanosoma brucei | parasite growth, resazurin | – | – | EC50 | 42.6 µM
Cl.N[C@H]1CCN(c2cc(C(=O)NCC(=O)O)ccc2NC(=O)c2cc(Br)c(Br)[nH]2)C1 | Enterococcus faecium | microbial growth, broth dilution | ATCC35667 | – | MIC | > 32 µg/mL
